ChEMBL document CHEMBL1121426, “Structure-activity study of antiulcerous and antiinflammatory drugs by discriminant analysis” (J Med Chem, 1980)

Tested on: not listed separately
Experiment: Partition coefficient (logP)
Type: physicochemical
Conditions: octanol/water

SMILES	logP
Nc1nc(N)nc(-c2ccc(Cl)cc2Cl)n1	2.07
O=C(O)Cc1cccc(F)c1	1.59
COc1cc(CC(=O)O)cc(C(C)C)c1	2.75
CCCCOc1cc(C)cc(CC(=O)O)c1	3.38
CCOc1cccc(CC(=O)O)c1	1.88
CCN(CC)c1c(C)n(C)c(=O)n(-c2ccccc2)c1=O	2.11
COc1cc(CC(=O)O)cc(C2CCCCC2)c1	3.66
COc1cc(CC(=O)O)cc(-c2ccc(F)cc2)c1	3.5
COc1cc(CC(=O)O)cc(-c2ccc(Cl)cc2Cl)c1	4.08
Cc1c(N(C)C)c(=O)n(C)c(=O)n1C	0.99
Cc1c(N(C)C)c(=O)[nH]c(=O)n1-c1ccccc1	1.4
Cc1c(N(C)C)c(=O)n(C)c(=O)n1-c1ccccc1	1.19
COc1ccc(-n2c(C)c(N(C)C)c(=O)n(C)c2=O)cc1	1.96
Nc1nc(N)nc(-c2cc(F)ccc2Cl)n1	1.38
Nc1nc(N)nc(-c2cc(Cl)ccc2F)n1	1.81
Nc1nc(N)nc(-c2cc(C(F)(F)F)ccc2Cl)n1	2.27
Cc1c(N(C)C)c(=O)n(CCO)c(=O)n1-c1ccccc1	1.12
COc1cc(CC(=O)O)cc(-c2ccc(C)cc2)c1	3.72
Cc1cc(CC(=O)O)cc(OCC(C)C)c1	3.33
Cc1ccc(-c2nc(N)nc(N)n2)cc1	1.92
Cc1c(N(C)C)c(=O)n(-c2ccccc2)c(=O)n1CCO	0.85
CCN(CC)c1c(C)n(-c2ccccc2)c(=O)n(CC)c1=O	2.78
COc1ccc(Br)cc1-c1nc(N)nc(N)n1	1.53
COc1ccc(-c2cc(CC(=O)O)cc(OC)c2)cc1	3.28
Nc1nc(N)nc(-c2cc(Cl)ccc2Br)n1	1.85
Nc1nc(N)nc(-c2cccc(Cl)c2)n1	2.33
Nc1nc(N)nc(-c2ccccc2[N+](=O)[O-])n1	0.49

SMILES	logP
Cc1c(N2CCCCC2)c(=O)n(-c2ccccc2)c(=O)n1C	2.76
Nc1nc(N)nc(-c2ccccc2I)n1	1.41
Nc1nc(N)nc(-c2cccc([N+](=O)[O-])c2)n1	1.57
Nc1nc(N)nc(-c2cccc(F)c2)n1	1.73
CCCNc1c(C)n(C)c(=O)n(-c2ccccc2)c1=O	1.2
Nc1nc(N)nc(-c2cccc(C(F)(F)F)c2)n1	2.67
Nc1nc(N)nc(-c2ccc(F)cc2)n1	1.61
Nc1nc(N)nc(-c2cccc(SC(F)(F)F)c2)n1	3.2
Nc1nc(N)nc(-c2ccc([N+](=O)[O-])cc2)n1	1.6
CCCCNc1c(C)n(C)c(=O)n(-c2ccccc2)c1=O	1.69
Nc1nc(N)nc(-c2ccc(Cl)cc2Br)n1	2.09
Cc1ccccc1-c1nc(N)nc(N)n1	1.26
O=C(O)Cc1cccc(Cl)c1	1.59
CCOc1ccccc1-c1nc(N)nc(N)n1	1.03
Cc1c(NCC(C)C)c(=O)n(-c2ccccc2)c(=O)n1C	1.48
CCCNc1c(C)n(-c2ccccc2)c(=O)n(C)c1=O	1.7
Nc1nc(N)nc(-c2cc(Br)ccc2F)n1	1.94
Nc1nc(N)nc(-c2cc(Br)ccc2Br)n1	2.09
CSc1cccc(-c2nc(N)nc(N)n2)c1	2.16
C=CCn1c(=O)c(N(C)C)c(C)n(-c2ccccc2)c1=O	1.98
COc1ccccc1-c1nc(N)nc(N)n1	0.58
COc1cccc(CC(=O)O)c1	1.45
Cc1c(N2CCCC2)c(=O)n(-c2ccccc2)c(=O)n1C	2.26
Nc1nc(N)nc(-c2cc(Br)ccc2Cl)n1	2.04
Nc1nc(N)nc(-c2ccccc2)n1 [BENZOGUANAMINE]	1.36
CC(C)Cc1ccc(CC(=O)O)cc1 [IBUFENAC]	3.38
Nc1nc(N)nc(-c2cc(Cl)ccc2Cl)n1 [IRSOGLADINE]	1.97

Next, values leading:

logP	SMILES
1.38	Nc1nc(N)nc(-c2c(Cl)cccc2Cl)n1
1.89	Cc1cccc(CC(=O)O)c1
1.44	C=CCn1c(C)c(N(C)C)c(=O)n(-c2ccccc2)c1=O
2.75	O=C(O)Cc1cc(O)cc(-c2ccccc2)c1
2.59	C=CCN(CC=C)c1c(C)n(-c2ccccc2)c(=O)n(C)c1=O
1.45	Nc1nc(N)nc(-c2cc(F)ccc2Br)n1
1.3	Cc1c(N(C)C)c(=O)n(-c2ccccc2)c(=O)n1C
1.94	COc1cc(C)cc(CC(=O)O)c1
3.42	O=C(O)Cc1cc(O)cc(-c2ccc(Cl)cc2)c1
1.34	O=C(O)Cc1cccc([N+](=O)[O-])c1
3.3	COc1cc(CC(=O)O)cc(-c2ccccc2)c1
2.2	CCN(CC)c1c(C)n(CC)c(=O)n(-c2ccccc2)c1=O
0.69	Cc1c(N2CCOCC2)c(=O)n(-c2ccccc2)c(=O)n1C
2.36	O=C(O)Cc1cccc(Br)c1
2.29	CCn1c(=O)c(N(C)C)c(C)n(-c2ccccc2)c1=O
1.26	Nc1nc(N)nc(-c2ccccc2Br)n1
2.32	Cc1c(N(C)C)c(=O)n(C)c(=O)n1-c1ccc(Cl)cc1
2.19	CCN(CC)c1c(C)n(-c2ccccc2)c(=O)n(C)c1=O
0.29	CS(=O)(=O)c1cccc(-c2nc(N)nc(N)n2)c1
1.19	Nc1nc(N)nc(-c2ccccc2Cl)n1
2.39	Cc1c(N2CCOCC2)c(=O)n(C)c(=O)n1C1CCCCC1
2.44	Nc1nc(N)nc(-c2cccc(Br)c2)n1
3.66	COc1cc(CC(=O)O)cc(-c2ccccc2Cl)c1
1.65	CCc1ccccc1-c1nc(N)nc(N)n1
3.71	COc1cc(CC(=O)O)cc(-c2ccc(Cl)cc2)c1

Tested on: Rattus norvegicus
Experiment: Tested for inhibition of edema growth in rat
Type: functional
Set-up: concentration or dose not given beside the values
Conditions: not given
Method in brief: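 Carrageenin paw edema in male Wistar rats (120-150 g, 10 per group). Dosing was oral, as 1% suspensions in 0.5% aqueous Na-CMC: phenylacetic acids at 100 mg/kg, aminouracils at 200 mg/kg. Paw volume was read by mercury displacement before and 3 h after injection. Percent inhibition of mean swelling was taken versus control; error <±10%.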

SMILES	Inhibition [%]
O=C(O)Cc1cccc(F)c1	0
Cc1cccc(CC(=O)O)c1	0
C=CCn1c(C)c(N(C)C)c(=O)n(-c2ccccc2)c1=O	54
COc1cc(CC(=O)O)cc(C(C)C)c1	10
CCCCOc1cc(C)cc(CC(=O)O)c1	3
CCOc1cccc(CC(=O)O)c1	17
O=C(O)Cc1cc(O)cc(-c2ccccc2)c1	14
CCN(CC)c1c(C)n(C)c(=O)n(-c2ccccc2)c1=O	45
COc1cc(CC(=O)O)cc(C2CCCCC2)c1	35
COc1cc(CC(=O)O)cc(-c2ccc(F)cc2)c1	74
COc1cc(CC(=O)O)cc(-c2ccc(Cl)cc2Cl)c1	60
Cc1c(N(C)C)c(=O)n(C)c(=O)n1C	37
Cc1c(N(C)C)c(=O)[nH]c(=O)n1-c1ccccc1	35
Cc1c(N(C)C)c(=O)n(C)c(=O)n1-c1ccccc1	65
C=CCN(CC=C)c1c(C)n(-c2ccccc2)c(=O)n(C)c1=O	46
COc1ccc(-n2c(C)c(N(C)C)c(=O)n(C)c2=O)cc1	41
Cc1c(N(C)C)c(=O)n(-c2ccccc2)c(=O)n1C	44
Cc1c(N(C)C)c(=O)n(CCO)c(=O)n1-c1ccccc1	34
COc1cc(CC(=O)O)cc(-c2ccc(C)cc2)c1	23
Cc1cc(CC(=O)O)cc(OCC(C)C)c1	13
Cc1c(N(C)C)c(=O)n(-c2ccccc2)c(=O)n1CCO	31
CCN(CC)c1c(C)n(-c2ccccc2)c(=O)n(CC)c1=O	53
COc1ccc(-c2cc(CC(=O)O)cc(OC)c2)cc1	13

SMILES	Inhibition [%]
COc1cc(C)cc(CC(=O)O)c1	6
O=C(O)Cc1cc(O)cc(-c2ccc(Cl)cc2)c1	14
O=C(O)Cc1cccc([N+](=O)[O-])c1	0
COc1cc(CC(=O)O)cc(-c2ccccc2)c1	68
CCN(CC)c1c(C)n(CC)c(=O)n(-c2ccccc2)c1=O	57
Cc1c(N2CCCCC2)c(=O)n(-c2ccccc2)c(=O)n1C	27
Cc1c(N2CCOCC2)c(=O)n(-c2ccccc2)c(=O)n1C	35
O=C(O)Cc1cccc(Br)c1	0
CCCNc1c(C)n(C)c(=O)n(-c2ccccc2)c1=O	64
CCn1c(=O)c(N(C)C)c(C)n(-c2ccccc2)c1=O	51
CCCCNc1c(C)n(C)c(=O)n(-c2ccccc2)c1=O	48
Cc1c(N(C)C)c(=O)n(C)c(=O)n1-c1ccc(Cl)cc1	41
O=C(O)Cc1cccc(Cl)c1	0
CCN(CC)c1c(C)n(-c2ccccc2)c(=O)n(C)c1=O	46
Cc1c(NCC(C)C)c(=O)n(-c2ccccc2)c(=O)n1C	58
CCCNc1c(C)n(-c2ccccc2)c(=O)n(C)c1=O	45
C=CCn1c(=O)c(N(C)C)c(C)n(-c2ccccc2)c1=O	75
Cc1c(N2CCOCC2)c(=O)n(C)c(=O)n1C1CCCCC1	44
COc1cc(CC(=O)O)cc(-c2ccccc2Cl)c1	75
COc1cccc(CC(=O)O)c1	-3
Cc1c(N2CCCC2)c(=O)n(-c2ccccc2)c(=O)n1C	32
COc1cc(CC(=O)O)cc(-c2ccc(Cl)cc2)c1	66
CC(C)Cc1ccc(CC(=O)O)cc1 [IBUFENAC]	32

Tested on: Rattus norvegicus
Experiment: Antiulcer activity in rat at the dose of 20 mg/kg administered intraperitoneally.
Type: functional
Conditions: ip, route intraperitoneal
Method in brief: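 Pyloric ligation was done under ether on Wistar-King rats (200-250 g, 10 per group) fasted 24 h. Drug was suspended at 10 mg/mL in 0.9% saline with a trace of Tween 80 and given ip at 20 mg/kg; controls received saline. Forestomach ulcers were scored macroscopically 18 h later as an ulcer index. Percent inhibition was taken versus the mean control index; error <±10%.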

SMILES	inhibition in vivo at 20 mg/kg [%]
Nc1nc(N)nc(-c2c(Cl)cccc2Cl)n1	54
Nc1nc(N)nc(-c2ccc(Cl)cc2Cl)n1	100
Nc1nc(N)nc(-c2cc(F)ccc2Br)n1	78
Nc1nc(N)nc(-c2cc(F)ccc2Cl)n1	78
Nc1nc(N)nc(-c2cc(Cl)ccc2F)n1	89
Nc1nc(N)nc(-c2cc(C(F)(F)F)ccc2Cl)n1	51
Cc1ccc(-c2nc(N)nc(N)n2)cc1	54
COc1ccc(Br)cc1-c1nc(N)nc(N)n1	49
Nc1nc(N)nc(-c2cc(Cl)ccc2Br)n1	81
Nc1nc(N)nc(-c2cccc(Cl)c2)n1	100
Nc1nc(N)nc(-c2ccccc2[N+](=O)[O-])n1	11
Nc1nc(N)nc(-c2ccccc2I)n1	-7
Nc1nc(N)nc(-c2ccc(Cl)cc2)n1	69
Nc1nc(N)nc(-c2cccc([N+](=O)[O-])c2)n1	85
Nc1nc(N)nc(-c2cccc(F)c2)n1	70
Nc1nc(N)nc(-c2cccc(C(F)(F)F)c2)n1	81
Nc1nc(N)nc(-c2ccc(F)cc2)n1	84

SMILES	inhibition in vivo at 20 mg/kg [%]
Nc1nc(N)nc(-c2cccc(SC(F)(F)F)c2)n1	87
Nc1nc(N)nc(-c2ccc([N+](=O)[O-])cc2)n1	41
Nc1nc(N)nc(-c2ccccc2Br)n1	26
Nc1nc(N)nc(-c2ccc(Cl)cc2Br)n1	96
Cc1ccccc1-c1nc(N)nc(N)n1	28
CCOc1ccccc1-c1nc(N)nc(N)n1	-5
CS(=O)(=O)c1cccc(-c2nc(N)nc(N)n2)c1	-6
Nc1nc(N)nc(-c2cc(Br)ccc2F)n1	100
Nc1nc(N)nc(-c2cc(Br)ccc2Br)n1	43
CSc1cccc(-c2nc(N)nc(N)n2)c1	49
Nc1nc(N)nc(-c2ccccc2Cl)n1	36
Nc1nc(N)nc(-c2cccc(Br)c2)n1	96
COc1ccccc1-c1nc(N)nc(N)n1	1
Nc1nc(N)nc(-c2cc(Br)ccc2Cl)n1	86
CCc1ccccc1-c1nc(N)nc(N)n1	20
Nc1nc(N)nc(-c2ccccc2)n1 [BENZOGUANAMINE]	70
Nc1nc(N)nc(-c2cc(Cl)ccc2Cl)n1 [IRSOGLADINE]	100
